Source: ChEMBL document CHEMBL1132319, “2,3-Dihydro-2-oxo-1H-benzimidazole-1-carboxamides with selective affinity for the 5-HT(4) receptor: synthesis and structure-affinity and structure-activity relationships of a new series of partial agonist and antagonist derivatives” (J Med Chem, 1999)

Assays:
[1] = target: T1, 5-hydroxytryptamine receptor 4 (Cavia porcellus, UniProt O70528); experiment: Binding affinity against 5-hydroxytryptamine 4 receptor in guinea pig striatum using [3H]GR-113808 as radioligand
How it was run: (§1)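 Male Dunkin–Hartley guinea pig striatal membranes in 50 mM Hepes pH 7.4 (1:80 wt/vol, 800–900 μg protein) with 0.1 nM [3H]GR 113808. Nonspecific binding with 10 μM 5-HT. Incubated 30 min at 25 °C, then filtered on PEI-treated filters and counted by scintillation. 10–12 displacer concentrations; two experiments in triplicate; IC50 and Ki.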

[2] = system: 5-HT4 receptor (Rattus norvegicus); experiment: Antagonistic activity against 5-hydroxytryptamine 4 receptor
[3] = system: 5-HT4 receptor (Rattus norvegicus); experiment: Agonistic activity against 5-hydroxytryptamine 4 receptor
[4] = target: T2, Serotonin 3 (5-HT3) receptor (Rattus norvegicus, UniProt P35563+Q9JJ16); experiment: Inhibitory concentration against 5-hydroxytryptamine 3 receptor in rat entorhinal cortex using [3H]-LY 278584 as radioligand
T2 sequence (P35563 whole entry): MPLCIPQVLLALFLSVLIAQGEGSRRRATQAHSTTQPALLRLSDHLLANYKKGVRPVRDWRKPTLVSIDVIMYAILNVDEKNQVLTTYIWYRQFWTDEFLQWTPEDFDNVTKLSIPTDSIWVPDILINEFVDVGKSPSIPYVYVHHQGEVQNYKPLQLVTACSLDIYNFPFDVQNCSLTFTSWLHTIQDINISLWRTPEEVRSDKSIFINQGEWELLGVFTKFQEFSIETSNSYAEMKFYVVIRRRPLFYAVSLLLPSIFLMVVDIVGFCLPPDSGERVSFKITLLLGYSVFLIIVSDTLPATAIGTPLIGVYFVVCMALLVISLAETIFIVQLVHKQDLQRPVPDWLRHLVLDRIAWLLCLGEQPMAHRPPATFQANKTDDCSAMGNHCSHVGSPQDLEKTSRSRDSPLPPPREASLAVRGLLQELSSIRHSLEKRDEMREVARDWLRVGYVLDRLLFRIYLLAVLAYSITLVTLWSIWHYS
T2 sequence (Q9JJ16 whole entry): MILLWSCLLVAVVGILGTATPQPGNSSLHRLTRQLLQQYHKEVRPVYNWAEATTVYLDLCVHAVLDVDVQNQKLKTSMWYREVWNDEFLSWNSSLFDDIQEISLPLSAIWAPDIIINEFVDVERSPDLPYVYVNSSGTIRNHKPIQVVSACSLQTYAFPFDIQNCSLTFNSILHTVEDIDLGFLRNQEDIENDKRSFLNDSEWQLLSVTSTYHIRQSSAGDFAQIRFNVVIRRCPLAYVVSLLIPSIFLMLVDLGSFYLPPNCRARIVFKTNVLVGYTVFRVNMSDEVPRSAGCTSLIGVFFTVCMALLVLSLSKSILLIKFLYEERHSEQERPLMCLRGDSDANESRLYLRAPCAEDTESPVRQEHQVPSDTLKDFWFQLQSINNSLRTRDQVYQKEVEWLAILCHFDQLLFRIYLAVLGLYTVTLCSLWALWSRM
How it was run: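 Male Wistar rat entorhinal cortex membranes in 50 mM Tris-HCl with 5 mM CaCl2, 0.1% ascorbate and 10 μM pargyline (1:40 wt/vol, 500–600 μg protein), with 2 nM [3H]LY 278584. Nonspecific binding with 10 μM 5-HT.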

[5] = target: T1, 5-hydroxytryptamine receptor 4; experiment: Displacement of [3H]GR-113808 from 5-hydroxytryptamine 4 receptor in guinea pig striatum; how it was run: as §1

T1 sequence (O70528 whole entry): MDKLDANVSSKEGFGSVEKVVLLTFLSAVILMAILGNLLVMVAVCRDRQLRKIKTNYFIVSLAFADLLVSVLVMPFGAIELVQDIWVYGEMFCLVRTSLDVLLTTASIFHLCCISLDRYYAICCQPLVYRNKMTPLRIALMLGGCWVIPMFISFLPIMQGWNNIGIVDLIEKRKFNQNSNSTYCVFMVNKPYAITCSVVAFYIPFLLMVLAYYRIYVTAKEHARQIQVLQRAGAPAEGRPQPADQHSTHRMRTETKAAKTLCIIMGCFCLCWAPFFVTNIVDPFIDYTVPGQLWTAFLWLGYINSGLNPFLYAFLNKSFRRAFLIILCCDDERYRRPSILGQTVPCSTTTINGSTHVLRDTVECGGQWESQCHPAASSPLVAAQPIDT

| Ki [1] [nM] | pKb [2] | Intrinsic activity [3] | IC50 [4] [nM] | IC50 [5] [nM] | Ki [4] [nM] | SMILES |
| --- | --- | --- | --- | --- | --- | --- |
| 75.4 | 6.79 | < 0.3 | > 1000 | – | – | CCn1c(=O)n(C(=O)NCCN2CCN(C)CC2)c2ccccc21 |
| 91.1 | < 6 | 0.94 | > 1000 | – | – | CC(C)n1c(=O)n(C(=O)NCCN2CCN(C)CC2)c2ccccc21 |
| – | < 6 | 0.7 | > 1000 | > 1000 | – | CC(C)n1c(=O)n(C(=O)NCCN2CCN(C)CC2)c2cc(Cl)ccc21 |
| 306 | < 6 | 0.42 | > 1000 | – | – | CN1CCN(CCNC(=O)n2c(=O)n(C)c3ccccc32)CC1 |
| 13.3 | 7.51 | 0.46 | > 1000 | – | – | CCCCN1CCN(CCNC(=O)n2c(=O)n(C3CC3)c3ccccc32)CC1 |
| 17.9 | – | – | > 1000 | – | – | CCN1CCN(CCNC(=O)n2c(=O)n(CC)c3ccccc32)CC1 |
| – | < 6 | < 0.3 | > 1000 | > 1000 | – | COc1ccc2c(c1)n(C(=O)NCCN1CCN(C)CC1)c(=O)n2C(C)C |
| – | < 6 | < 0.3 | > 1000 | > 1000 | – | CC(C)n1c(=O)n(C(=O)NCCCN2CCN(C)CC2)c2ccccc21 |
| – | < 6 | < 0.3 | – | > 1000 | 201 | CC(C)n1c(=O)n(C(=O)NN2CCN(C)CC2)c2ccccc21 |
| 8.2 | 7.46 | 0.41 | > 1000 | – | – | CCCN1CCN(CCNC(=O)n2c(=O)n(C3CC3)c3ccccc32)CC1 |
| 87.3 | 6.89 | 0.68 | > 1000 | – | – | CCCN1CCN(CCNC(=O)n2c(=O)n(C(C)C)c3ccccc32)CC1 |
| 262 | – | – | > 1000 | – | – | CC(C)n1c(=O)n(C(=O)NCCN2CCN(Cc3ccc(F)cc3)CC2)c2ccccc21 |
| 253 | < 6 | 0.48 | > 1000 | – | – | CCCn1c(=O)n(C(=O)NCCN2CCN(C)CC2)c2ccccc21 |
| – | – | – | – | > 1000 | 309 | CC(C)n1c(=O)n(C(=O)NCN2CCN(C)CC2)c2ccccc21 |
| 56.3 | 6.28 | < 0.3 | > 1000 | – | – | C=CC[N+]1(C)CCN(CCNC(=O)n2c(=O)n(C(C)C)c3ccccc32)CC1 |
| – | < 6 | 0.35 | > 1000 | 1000 | – | CN1CCN(CCNC(=O)n2c(=O)[nH]c3ccccc32)CC1 |
| 10.2 | – | – | > 1000 | – | – | CN1CCN(CCNC(=O)n2c(=O)n(C3CC3)c3ccccc32)CC1 |
| 34.1 | 7.73 | < 0.3 | > 1000 | – | – | CCCCN1CCN(CCNC(=O)n2c(=O)n(CC)c3ccccc32)CC1 |
| 6.7 | – | – | > 1000 | – | – | CC(C)N1CCN(CCNC(=O)n2c(=O)n(C3CC3)c3ccccc32)CC1 |
| 66.3 | 6 | 0.93 | > 1000 | – | – | CCCC[N+]1(C)CCN(CCNC(=O)n2c(=O)n(C(C)C)c3ccccc32)CC1 |
| 49.4 | 6.19 | 0.53 | > 1000 | – | – | CN1CCN(CNC(=O)n2c(=O)n(C3CC3)c3ccccc32)CC1 |

The next lines start with the molecule.

| SMILES | Ki [1] [nM] | pKb [2] | Intrinsic activity [3] | IC50 [4] [nM] | IC50 [5] [nM] | Ki [4] [nM] |
| --- | --- | --- | --- | --- | --- | --- |
| CN1CCN(CCNC(=O)n2c(=O)n(CCc3ccccc3)c3ccccc32)CC1 | – | – | – | > 1000 | > 1000 | – |
| CC(C)n1c(=O)n(C(=O)NCCN2CCN(CCCOc3ccc(F)cc3)CC2)c2ccccc21 | 375 | – | – | > 1000 | – | – |
| CC(C)N1CCN(CCNC(=O)n2c(=O)n(C(C)C)c3ccccc32)CC1 | 89.8 | – | – | > 1000 | – | – |
| Cn1cc(C(=O)OCC2CCN(CCNS(C)(=O)=O)CC2)c2ccccc21 | 0.11 | – | – | > 1000 | – | – |
| CN1CCN(CCCNC(=O)n2c(=O)n(C3CC3)c3ccccc32)CC1 | 39.7 | 6.4 | 0.46 | > 1000 | – | – |
| CCCCN1CCN(CCNC(=O)n2c(=O)n(C(C)C)c3ccccc32)CC1 | 38.9 | – | – | > 1000 | – | – |
| CC(C)n1c(=O)n(C(=O)NC2CC3CCC(C2)N3C)c2ccccc21 (centres undefined) | 63.9 | – | – | – | – | 0.5 |
| CCCCn1c(=O)n(C(=O)NCCN2CCN(C)CC2)c2ccccc21 | – | < 6 | < 0.3 | > 1000 | > 1000 | – |
| CC(C)n1c(=O)n(C(=O)NCCN2CCN(C)CC2)c2cc(F)ccc21 | 108 | 6.88 | 0.67 | > 1000 | – | – |
| CC(C)n1c(=O)n(C(=O)NCCN2CCN(C)CC2)c2cc(F)c([N+](=O)[O-])cc21 | – | – | – | > 1000 | > 1000 | – |
| CC(C)n1c(=O)n(C(=O)NCCN2CC[N+](C)(C)CC2)c2ccccc21 | 68.5 | < 6 | 0.75 | > 1000 | – | – |
| CCCN1CCN(CCNC(=O)n2c(=O)n(CC)c3ccccc32)CC1 | 16.9 | – | – | > 1000 | – | – |
| C=CCn1c(=O)n(C(=O)NCCN2CCN(C)CC2)c2ccccc21 | – | < 6 | 0.63 | > 1000 | > 1000 | – |
| CC(C)n1c(=O)n(C(=O)NCCN2CCN(Cc3ccc4c(c3)OCO4)CC2)c2ccccc21 | – | < 6 | 0.3 | > 1000 | > 1000 | – |
| CC(C)n1c(=O)n(C(=O)NCCN2CCN(C)CC2)c2cc(F)c(N)cc21 | – | < 6 | < 0.3 | > 1000 | > 1000 | – |
| Cc1cccc2c1n(C(C)C)c(=O)n2C(=O)NCCN1CCN(C)CC1 | 216 | – | – | – | – | – |
| CCn1c(=O)n(C(=O)NCCN2CCN(C(C)C)CC2)c2ccccc21 | 25.2 | – | – | > 1000 | – | – |
| CCN1CCN(CCNC(=O)n2c(=O)n(C(C)C)c3ccccc32)CC1 | 104 | 6.62 | 0.87 | > 1000 | – | – |
| CN1CCN(CCNC(=O)n2c(=O)n(Cc3ccccc3)c3ccccc32)CC1 | – | < 6 | < 0.3 | > 1000 | > 1000 | – |
